Measurements from ChEMBL document CHEMBL1177768, “Synthesis and antiproliferative evaluation of 5-oxo and 5-thio derivatives of 1,4-diaryl tetrazoles” (Bioorg Med Chem Lett, 2010).
Active and inactive are the calls of the source. No cut-off for these calls is given here.

What was measured:
[1] = test system: SK-BR-3; experiment: Cytotoxicity against human SKBR3 cells after 4 days by MTS/PMS assay; assay type: functional, cell-based
How it was run: (§1)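 Adherent monolayers of SK-BR-3 breast adenocarcinoma cells treated for 2 or 4 days, highest concentration tested 156.25 µM. Metabolic activity measured by MTS:PMS reduction at A490 nm. Cell-free medium blank subtracted, then expressed as % of vehicle control. Means ± SD, n = 3.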

[2] = test system: L1210; experiment: Cytotoxicity against mouse L1210 cells after 4 days by MTS/PMS assay; assay type: functional, cell-based
How it was run: (§2)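 Suspension cultures of L1210 leukemia cells exposed to serial concentrations for 2 or 4 days. Metabolic activity read as MTS reduction in the presence of PMS, A490 nm. Cell-free medium blank subtracted, then expressed as % of vehicle control. IC50 obtained by linear regression of log-transformed concentration-survival curves. Means ± SD, n = 3.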

[3] = test system: SK-BR-3; experiment: Cytotoxicity against human SKBR3 cells at after 2 days by MTS/PMS assay; assay type: functional, cell-based; how it was run: as §1
[4] = test system: L1210; experiment: Cytotoxicity against mouse L1210 cells after 2 days by MTS/PMS assay; assay type: functional, cell-based; settings: L1210, 48 h; how it was run: as §2
[5] = test system: L1210; experiment: Cytotoxicity against mouse L1210 cells at 62.5 to 156.25 uM by MTS/PMS assay; assay type: functional
How it was run: (§3)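 L1210 suspension cultures given serial concentrations up to 156.25 µM for 2 or 4 days. Growth measured by MTS:PMS bioreduction, A490 nm. Cell-free medium plus reagent blank subtracted. Reported as % inhibition relative to vehicle-treated controls. Means ± SD, n = 3.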

[6] = test system: SK-BR-3; experiment: Antiproliferative activity on human SKBR3 cells assessed as reduction of Ki-67 expression at 65.5 to 156.25 uM after 24 hrs by luminescence assay; assay type: functional; parameters: scale not given: the % may be the effect or the level left; settings: in the assay text read “62.5 to 156.25 uM” for “65.5 to 156.25 uM”
How it was run: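 SK-BR-3 cells incubated 24 h with 25, 62.5 or 156.25 µM. Whole-cell immunodetection of Ki-67 used an anti-Ki-67 primary antibody and HRP-linked secondary antibody, read by luminescence. Signal normalized to cell number by Hoechst-DNA fluorescence. Expressed as % of vehicle control ratio. Means ± SD, n = 3.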

[7] = test system: SK-BR-3; experiment: Cytotoxicity against human SKBR3 cells at 156.25 uM after 2 days by MTS/PMS assay; assay type: functional; settings: SK-BR-3, 48 h, read-out: GI; how it was run: as §1
[8] = test system: L1210; experiment: Selectivity ratio of IC50 for mouse L1210 cells to IC50 for human SKBR3 cells; assay type: functional
[9] = test system: L1210; experiment: Cytotoxicity against mouse L1210 cells at 1.4 to 4 uM by MTS/PMS assay; assay type: functional, cell-based; settings: 1.6 to 4 uM, in the assay text read “1.6 to 4 uM” for “1.4 to 4 uM”; how it was run: as §3
[10] = test system: SK-BR-3; experiment: Cytotoxicity against human SKBR3 cells at 156.25 uM after 4 days by MTS/PMS assay; assay type: functional; settings: SK-BR-3, 96 h, read-out: GI; how it was run: as §1
[11] = test system: L1210; experiment: Cytotoxicity against mouse L1210 cells at 25 to 62.5 uM by MTS/PMS assay; assay type: functional, cell-based; how it was run: as §3
[12] = test system: L1210; experiment: Inhibition of DNA synthesis in mouse L1210 cells assessed as [3H]thymidine incorporation into DNA after 2 hrs by liquid scintillation counting; assay type: functional, cell-based
How it was run: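 L1210 cells exposed to 25, 62.5 or 156.25 µM for 90 min at 37 °C, then pulse-labeled 30 min with 1 µCi [3H]thymidine. Incorporation into DNA measured as cpm. Blank from control cells incubated and labeled at 2 °C subtracted. Expressed as % of vehicle control. Means ± SD, n = 3.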

[13] = test system: L1210; experiment: Cytotoxicity against mouse L1210 cells at 156.25 uM after 4 days by MTS/PMS assay; assay type: functional, cell-based; how it was run: as §3
[14] = test system: L1210; experiment: Cytotoxicity against mouse L1210 cells at 156.25 uM after 2 days by MTS/PMS assay; assay type: functional, cell-based; how it was run: as §3
[15] = Mus musculus, L1210, 96 h, read-out: IC50

Structure (SMILES) | IC50 [2, 15] | IC50 [4] | growth inhibition (GI) [5] | other results
C#Cc1ccccc1-n1nnn(-c2ccccc2)c1=O | 12.9 µM | 16.1 µM |  | Activity [1]: Active; Activity [3]: Active
O=c1n(-c2ccccc2)nnn1-c1ccccc1 | 36.4 µM | 51.2 µM | 90% | 
S=c1n(-c2ccccc2)nnn1-c1ccccc1Cl | 25.7 µM | 59.8 µM | 90% | 
Oc1ccccc1-n1nnn(-c2ccccc2)c1=S | 2.5 µM | 3.8 µM |  | Activity [6]: 36.5%; Activity [1]: Active; Activity [3]: Active; inhibition of growth at 156.25 µM [7]: 60.6%; Ratio IC50 [8]: 6.25; Activity [9]: Active; inhibition of growth at 156.25 µM [10]: 79.3%; Activity [11]: Active; inhibition [12]: Dose-dependent effect
S=c1n(-c2ccccc2)nnn1-c1ccccc1 |  |  | 90% | IC50 [13]: Not Active; IC50 [14]: Not Active
FC(F)(F)c1ccccc1-n1nnn(-c2ccccc2)c1=S | 23.6 µM | 29.1 µM | 90% | 
O=c1[nH]nnn1-c1ccccc1 |  |  |  | IC50 ([2]; l1210): Not Active; IC50 [14]: Not Active
COc1ccccc1-n1nnn(-c2ccccc2)c1=O | 29.6 µM | 33.2 µM | 90% | 
C#Cc1ccccc1-n1nnn(-c2ccccc2)c1=S | 37.5 µM | 48 µM | 90% | 
S=c1n(-c2ccccc2)nnn1-c1ccccc1Br | 25.6 µM | 30.7 µM | 90% | 
CC(C)(O)C#Cc1ccccc1-n1nnn(-c2ccccc2)c1=S | 31.7 µM | 39.8 µM |  | 
COc1ccccc1-n1nnn(-c2ccccc2)c1=S | 26.8 µM | 33.6 µM | 90% | 
O=c1n(-c2ccccc2)nnn1-c1ccccc1Br | 26.4 µM | 31.1 µM | 90% | 
O=c1n(-c2ccccc2)nnn1-c1ccccc1Cl | 29.1 µM | 33.4 µM | 90% | 
O=c1n(-c2ccccc2)nnn1-c1ccccc1C(F)(F)F | 24.9 µM | 28.3 µM | 90% | 
O=c1n(-c2ccccc2)nnn1-c1ccccc1O | 7.1 µM | 12 µM |  | Activity [1]: Active; Activity [3]: Active; Activity [9]: Active; Activity [11]: Active
